The source of these data is ChEMBL document CHEMBL1649406, “Synthesis and anti-mycobacterial activities of triazoloquinolones” (Eur J Med Chem, 2011).

The test system of series [1] is Escherichia coli. The series can be described thus: Antibacterial activity against Escherichia coli after 18 to 24 hrs by broth microdilution method. The class given is functional. The gist of the method:
(§1)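 Broth microdilution per CLSI; compounds dissolved in DMSO at 10 mg/mL stock, serially diluted in Mueller Hinton Broth, mixed with equal volume of bacterial inoculum (final […]); incubated 37 °C for 18–24 h; MIC taken as lowest concentration preventing visible growth; duplicate determinations.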
On the technique in general: Dilution methods test growth across graded concentrations, often in twofold steps.

For series [2], the system named is Mycolicibacterium smegmatis. Kind of series: Antimycobacterial activity against Mycobacterium smegmatis MC2 155 after 72 hrs by broth microdilution method. Format: functional. The conditions noted are these: str. MC2 155, 72 h. The gist of the method: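 Strains were pre-grown in Middlebrook 7H11 with OADC. The microdilution assay ran in sealed 96-well plates at 37 °C and was read after 72 h for M. smegmatis mc²155 and after 7 days for M. bovis BCG.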

Series [3] has as its system Stenotrophomonas maltophilia. Kind of series: Antibacterial activity against Stenotrophomonas maltophilia after 18 to 24 hrs by broth microdilution method. Format: functional. The gist of the method:
as §1

Series [4] concerns Mycobacterium tuberculosis. The series can be described thus: Antimycobacterial activity against Mycobacterium tuberculosis H37Ra by twofold agar dilution method. Format: functional. The gist of the method: (§2)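 Strains grown in Middlebrook 7H11 with OADC. Suspensions at McFarland 1 turbidity were diluted 1:10, 1:100 and 1:10,000 in Middlebrook 7H9. These were inoculated onto duplicate Middlebrook 7H11 plates containing serial concentrations of compound.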
(In agar dilution the substance is mixed into plates at graded concentrations.)

Series [5] relates to Candida albicans. The series can be described thus: Antifungal activity against Candida albicans after 48 hrs by NCCLS method. The class given is functional. The gist of the method:
(§3)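 NCCLS yeast broth dilution; inocula from 48 h, 35 °C Sabouraud agar cultures diluted to 10⁶ CFU/mL; compounds from 10 mg/mL DMSO stock serially diluted in RPMI-1640, added to equal volume of fungal suspension in round-bottom microplates; incubated 35 °C for 48–72 h; MIC in duplicate.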

The test system of series [6] is Acinetobacter baumannii. Kind of series: Antibacterial activity against Acinetobacter baumannii after 18 to 24 hrs by broth microdilution method. Format: functional. The gist of the method:
as §1

Series [7] deals with Mycobacterium tuberculosis. Kind of series: Antimycobacterial activity against Mycobacterium tuberculosis H37Rv by twofold agar dilution method. The class given is functional. The method in brief:
as §2

In series [8] the test system is Enterobacter cloacae. Kind of series: Antibacterial activity against Enterobacter cloacae after 18 to 24 hrs by broth microdilution method. The class given is functional. The method in brief:
as §1

Series [9] relates to Klebsiella pneumoniae. Kind of series: Antibacterial activity against Klebsiella pneumoniae after 18 to 24 hrs by broth microdilution method. The class given is functional. The gist of the method:
as §1

Series [10] concerns Enterococcus faecalis. The series can be described thus: Antibacterial activity against Enterococcus faecalis after 18 to 24 hrs by broth microdilution method. Format: functional. The gist of the method: as §1
Series [11] deals with Candida tropicalis. The series can be described thus: Antifungal activity against Candida tropicalis after 48 hrs by NCCLS method. The class given is functional. The gist of the method:
as §3

A short description of series [12]: Cytotoxicity against human MT4 cells after 96 hrs by MTT assay. The class given is cell-based. The gist of the method:
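Exponentially growing MT-4 cells (CD4+ T-cells carrying integrated HTLV-1) seeded at 1 × 10⁵ cells/mL in RPMI-1640 with 10% FCS, penicillin and streptomycin; exposed to serial compound dilutions at 37 °C, humidified 5% CO₂; viability read by MTT after 96 h; CC50 derived.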
(In general: Formazan colour is commonly taken as a measure of viable cells.)

Series [13] relates to Pseudomonas aeruginosa. The series can be described thus: Antibacterial activity against Pseudomonas aeruginosa after 18 to 24 hrs by broth microdilution method. Format: functional. The gist of the method:
as §1

Series [14] has as its system Staphylococcus epidermidis. The series can be described thus: Antibacterial activity against Staphylococcus epidermidis after 18 to 24 hrs by broth microdilution method. The class given is functional. The gist of the method:
as §1

Series [15] has as its system Staphylococcus aureus. The series can be described thus: Antibacterial activity against Staphylococcus aureus after 18 to 24 hrs by broth microdilution method. Format: functional. The method in brief:
as §1

Converted amounts (≈) assume the structure as drawn. A value given as a limit tells only on which side of the number the result lay.

As usually defined, the MIC is the smallest concentration in the dilution series that meets the test's criterion for growth inhibition. Low readings indicate inhibition by little substance, high ones a need for much substance. Usually CC50 stands for the concentration that lowers cell viability or growth by half. Read a low CC50 as harm at low concentration.

`Cn1nnc2c3c(ccc21)c(=O)c(C(=O)O)cn3C(C)(C)C`: the minimum inhibitory concentration (MIC) in [1] is greater than 64 µg/mL; in series [2] it was 32 µg/mL (≈ 107 µM); in series [3] it was greater than 64 µg/mL; in series [4], 8 µg/mL (≈ 26.6 µM); in series [5], greater than 64 µg/mL; in series [6], greater than 64 µg/mL. Also, the MIC in series [7] is 16 µg/mL (≈ 53.3 µM); in [8], greater than 64 µg/mL; in [9], greater than 64 µg/mL; in series [10], greater than 64 µg/mL; in series [11] it was greater than 64 µg/mL; in [13] it was greater than 64 µg/mL. The MIC in series [14] and in series [15] was greater than 64 µg/mL each time. This molecule also yielded a half-maximal cytotoxic concentration (CC50) at 96 h in [12] greater than 100 µg/mL.
As for `Cn1cc(C(=O)O)c(=O)c2ccc3c(nnn3Cc3ccccc3)c21`, the MIC in series [1] is greater than 64 µg/mL; in series [2] it was 32 µg/mL (≈ 95.7 µM); in series [3], greater than 64 µg/mL; in series [4], 4 µg/mL (≈ 12 µM); in series [5], greater than 64 µg/mL; in series [6], greater than 64 µg/mL. Besides, the MIC is 8 µg/mL (≈ 23.9 µM) in series [7]; greater than 64 µg/mL in [8]; greater than 64 µg/mL in [9]; greater than 64 µg/mL in series [10]; greater than 64 µg/mL in series [11]; greater than 64 µg/mL in [13]. For the same molecule, the MIC in series [14] and in [15] was greater than 64 µg/mL each time. Also, in series [12], the CC50 at 96 h was greater than 100 µg/mL.
Take `Cn1cc(C(=O)O)c(=O)c2ccc3c(nnn3C)c21`: the MIC in series [1] was greater than 64 µg/mL; in [2] it was 5 µg/mL (≈ 19.4 µM); in series [3], greater than 64 µg/mL; in series [4], 0.5 µg/mL (≈ 1.94 µM); in series [5] it was greater than 64 µg/mL; in series [6], greater than 64 µg/mL. Moreover, the MIC in [7] is 0.5 µg/mL (≈ 1.94 µM); in series [8], greater than 64 µg/mL; in [9] it was greater than 64 µg/mL; in series [10] it was greater than 64 µg/mL; in [11], greater than 64 µg/mL; in series [13], greater than 64 µg/mL. The minimal inhibitory concentration (MIC) in series [14] and in series [15] was greater than 64 µg/mL each time. Also, the CC50 at 96 h in [12] was greater than 100 µg/mL.
For the molecule `CCOC(=O)c1cn(C)c2c(ccc3c2nnn3Cc2ccccc2)c1=O`, the MIC in [1] is greater than 64 µg/mL; in series [2], greater than 128 µg/mL; in series [3], greater than 64 µg/mL; in series [4], greater than 128 µg/mL; in [5], greater than 64 µg/mL; in [6], greater than 64 µg/mL. Moreover, the MIC is 64 µg/mL (≈ 177 µM) in series [7]; greater than 64 µg/mL in series [8]; greater than 64 µg/mL in series [9]; greater than 64 µg/mL in series [10]; greater than 64 µg/mL in series [11]; greater than 64 µg/mL in series [13]. The MIC in series [14] and in series [15] was greater than 64 µg/mL in each case.
Regarding `CCOC(=O)c1cn(CC)c2c(ccc3c2nnn3Cc2ccccc2)c1=O`, the MIC in series [1] is greater than 64 µg/mL; in series [2] it was greater than 128 µg/mL; in series [3], greater than 64 µg/mL; in [4] it was greater than 128 µg/mL; in series [5], greater than 64 µg/mL; in series [6], greater than 64 µg/mL. Also, the MIC in series [7] was 64 µg/mL (≈ 170 µM); in series [8], greater than 64 µg/mL; in series [9], greater than 64 µg/mL; in series [10], greater than 64 µg/mL; in series [11], greater than 64 µg/mL; in series [13], greater than 64 µg/mL. The minimum inhibitory concentration (MIC) in [14] and in series [15] was greater than 64 µg/mL each time.
`CCOC(=O)c1cn(C(C)(C)C)c2c(ccc3c2nnn3C)c1=O`: the MIC in series [1] is greater than 64 µg/mL; in [2], 16 µg/mL (≈ 48.7 µM); in series [3], greater than 64 µg/mL; in series [4] it was 4 µg/mL (≈ 12.2 µM); in [5], greater than 64 µg/mL; in [6], greater than 64 µg/mL. The MIC is 32 µg/mL (≈ 97.5 µM) in [7]; greater than 64 µg/mL in [8]; greater than 64 µg/mL in series [9]; greater than 64 µg/mL in series [10]; greater than 64 µg/mL in series [11]; greater than 64 µg/mL in series [13]. Further, the MIC in series [14] and in series [15] was greater than 64 µg/mL in each case.
On to `C=CCn1cc(C(=O)OCC)c(=O)c2ccc3c(nnn3Cc3ccccc3)c21`, for which the MIC was greater than 64 µg/mL in series [1]; greater than 128 µg/mL in [2]; greater than 64 µg/mL in [3]; greater than 128 µg/mL in series [4]; greater than 64 µg/mL in series [5]; greater than 64 µg/mL in series [6]. The MIC was 64 µg/mL (≈ 165 µM) in series [7]; greater than 64 µg/mL in [8]; greater than 64 µg/mL in series [9]; greater than 64 µg/mL in series [10]; greater than 64 µg/mL in series [11]; greater than 64 µg/mL in series [13]. The MIC in series [14] and in [15] was greater than 64 µg/mL each time.
